Sampled rows, rich in hits. Any-hit rate of the full collection: about 2%.
E-selectin induc: E-selectin induction on HUVECs; P16581; HUVEC E-selectin immunofluorescence imaging; normalized: neutral wells 0, TNF-alpha wells 100; activation, % at 7.58 µM; 260,000 tested, 0.37% active;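 active = mean E-selectin-positive cell signal at least 10% of the positive control, reached in at least 60% of replicates, without over 20% cell loss; inconclusive = no rule given, readout overlaps actives, possibly toxicity-flagged; inactive = the rest, including those meeting only one limit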
Target sequence (P16581 whole entry, looked up): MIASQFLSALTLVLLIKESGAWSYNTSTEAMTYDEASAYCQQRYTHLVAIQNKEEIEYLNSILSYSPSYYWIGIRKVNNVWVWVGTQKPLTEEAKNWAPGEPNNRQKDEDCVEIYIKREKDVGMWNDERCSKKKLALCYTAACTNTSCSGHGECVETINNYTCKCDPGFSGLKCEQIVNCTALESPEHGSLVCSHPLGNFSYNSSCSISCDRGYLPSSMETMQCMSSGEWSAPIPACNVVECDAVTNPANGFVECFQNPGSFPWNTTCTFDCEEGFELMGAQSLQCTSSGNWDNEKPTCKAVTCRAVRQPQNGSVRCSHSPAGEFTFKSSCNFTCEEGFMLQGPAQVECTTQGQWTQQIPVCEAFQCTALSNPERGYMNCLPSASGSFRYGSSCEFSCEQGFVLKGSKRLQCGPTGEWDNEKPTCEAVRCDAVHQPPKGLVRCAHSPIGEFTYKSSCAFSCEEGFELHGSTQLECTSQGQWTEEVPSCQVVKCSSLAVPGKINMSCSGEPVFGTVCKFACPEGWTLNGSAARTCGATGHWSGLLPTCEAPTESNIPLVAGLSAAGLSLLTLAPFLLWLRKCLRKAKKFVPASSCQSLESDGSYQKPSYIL
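Read-out: % PE-positive cells | Test system: HUVEC | Doses: One compound dose added by pin transfer | Buffer or medium: EGM-2 over gelatin coat | Signal: Immunofluorescence imaging | Benchmarks: TNF-alpha, DMSO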
S100A4 inh HTS: S100A4-myosin IIA interaction inhibition; P26447; S100A4/TAMRA-MyoIIA peptide fluorescence polarization; inhibition, % at 10.7 µM; 360,000 tested, 0.14% active;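 active = mean inhibition of at least 70% across replicates, with every replicate also reaching that level; inconclusive = mean inhibition reaches 70% but some replicates fall short; inactive = mean inhibition below 70%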
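Material: S100A4 monomer protein / Buffer or medium: 50 mM HEPES pH 7.2, 10 mM CaCl2, 100 mM KCl / Times: 5 min incubation before reading / Benchmarks: neutral control DMSO, positive control TFP / Reagent: labelled myosin peptide probe, 5 nM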
XiGFP reactiv: X-chromosome reactivation activator | XiGFP mouse fibroblasts, % GFP-positive cells imaging, 3 d; cells co-treated with 5-aza-dC sensitizer; scaled so ellipticine positive control = 100% | activation, % at 7.58 µM | 360,000 tested, 0.055% active | AID 743238;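 active = mean normalized replicate activation at least 10% and every replicate at or above 10%; inconclusive = only one of the two criteria met; inactive = mean below 10% and not all replicates reach 10%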;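 also: 0% = median of on-plate neutral control wells and 100% = ellipticine 6 µM median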
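material = 68-5-11 XiGFP fibroblast line | medium = DMEM plus 5-aza-dC sensitizer | schedule = 3 days compound exposure | benchmarks = positive control ellipticine, 6 µM final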
DENV2 CPE: inhibitors of DENV2 cytopathic effect; CPE inhibition, % at 9.99 µM; DENV2-infected cells, cytopathic effect rescue, plate reader; 350,000 tested, 1.7% active; AID 651640; in the data active = CPE inhibition above about 20%, passing the limit was not always enough; inconclusive = no clear call, values can overlap the other calls; tested in BHK-21 cells;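 also: 0% = median of neutral control wells and 100% = median of positive control wells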
Numbers without * were called inactive; ? = inconclusive; . = no result shown.

SMILES	E-selectin induc	S100A4 inh HTS	XiGFP reactiv	DENV2 CPE
C[C@H]1CN([C@@H](C)CO)C(=O)Cc2cc(NC(=O)Nc3ccc(F)cc3)ccc2O[C@@H]1CN(C)S(=O)(=O)c1cn(C)cn1	-16	.	0	.
O=C(C[C@H]1CC[C@@H](NC(=O)Nc2ccc3c(c2)OCO3)[C@@H](CO)O1)NCc1ccc2c(c1)OCO2	0	-12	0	20*
COc1ccc(C2CC(c3ccc(Br)cc3)=NN2C(=O)CCC(=O)O)cc1OC (stereo not drawn)	1	2	0	-5
C[C@@H]1CN([C@H](C)CO)C(=O)c2cc(NC(=O)Cn3cnnn3)ccc2O[C@H]1CN(C)Cc1ccc(Oc2ccccc2)cc1	7	-5	0	18
O=C(NC[C@H]1[C@@H](c2ccccc2)[C@@H](CO)N1Cc1ccccc1)c1ccccn1	0	4	0	-9
Cc1cccc(C)c1Cn1c(C)c(C(=O)NCc2ccc(C#N)cc2)sc1=O	.	0	0	-3
CCCNC(=O)N1[C@H](CO)[C@@H](c2ccc(C3=CCCC3)cc2)[C@@H]1CNC(C)=O	0	.	0	?
O=C(c1ccccc1)N1CC[C@@H]2[C@H](CO)Nc3ccc(-c4ccc(F)cc4)cc3[C@@H]21	0	.	0	32*
COc1ccc2c3c(n(C)c2c1)[C@H](CO)N(C(=O)Nc1ccc(F)cc1)CC31CN(C(=O)c2cccnc2)C1	0	15	0	25*
C[C@H]1CN([C@@H](C)CO)C(=O)Cc2cc(NC(=O)Nc3cccc4ccccc34)ccc2O[C@H]1CN(C)Cc1ccc(C(=O)O)cc1	0	27	-1	5
CCOC(=O)c1ccc(NC(=S)NCCCN2CCN(C3CCCCC3)CC2)cc1	1	0	0	-2
COc1ccccc1-c1nn2c(C(F)(F)F)nnc2s1	1	.	.	.
O=C(CCN1C(=O)/C(=C/c2cccs2)SC1=S)Nc1ccc(O)cc1	11	5	0	-1
Oc1c(N=Nc2nn[nH]n2)ccc2ccccc12	0	38	0	69*
C[C@@H]1CN([C@@H](C)CO)C(=O)Cc2cc(NC(=O)Nc3cccc4ccccc34)ccc2O[C@@H]1CN(C)Cc1ccc(C(=O)O)cc1	0	-1	-1	49*
CN1c2ccc(-c3cccc(F)c3)cc2[C@@H]2[C@@H](CCN2C(=O)C2CCC2)[C@H]1CO	0	11	0	0
COc1ccc(NC(=O)Nc2ccc3c(c2)C(=O)N([C@@H](C)CO)C[C@H](C)[C@H](CN(C)C(=O)Nc2cccc4ccccc24)O3)cc1	.	1	-1	31*
Cc1ccc(N=C2NC(=O)/C(=C\c3ccsc3)S2)c(C)c1	.	-3	0	96*
COc1ccc2c3c(n(C)c2c1)[C@@H](CO)N(C(=O)Nc1ccc(F)cc1)CC31CN(C(=O)c2cccnc2)C1	0	28	0	-6
C=CCn1c(C)nnc1SCC(=O)NC1CC1	0	-7	0	93*
C[C@H](CO)N1C[C@H](C)[C@H](CN(C)C(=O)c2ccccc2F)Oc2ncc(C#Cc3ccccc3)cc2C1=O	0	1	0	5
O=C1C2C(C(=O)N1/N=C/c1ccc([N+](=O)[O-])o1)C1C=CC2C12CC2 (stereo not drawn)	.	.	1	.
C[C@H](CO)N1C[C@H](C)[C@H](CN(C)C(=O)Nc2ccc(F)cc2)Oc2ccc(NC(=O)CCC(F)(F)F)cc2CC1=O	0	-8	0	25*
O=[N+]([O-])c1cccc(COc2ccccc2CN2CCCC2)c1	0	-12	0	58*
O=C1c2ccccc2C(Nc2ccc(F)c(Cl)c2)N1Cc1ccco1 (stereo not drawn)	0	6	0	36*
SMILES	E-selectin induc	S100A4 inh HTS	XiGFP reactiv	DENV2 CPE
O=C([C@H]1O[C@@H](n2ccc(=O)[nH]c2=O)[C@H](O)[C@@H]1O)N1CCN(c2ccc(Cl)cn2)CC1	1	-18	.	45*
C[C@@H]1CN([C@@H](C)CO)C(=O)Cc2cc(NC(=O)Nc3ccccc3)ccc2O[C@@H]1CN(C)Cc1ccccc1	.	9	-1	2
CC(O)(Cc1cccnc1)c1cccs1 (stereo not drawn)	0	-1	0	77*
C[C@H](CO)N1C[C@H](C)[C@H](CN(C)Cc2ccc(Cl)c(Cl)c2)Oc2c(NS(=O)(=O)c3ccccc3)cccc2C1=O	0	-3	1	-9
CC[C@H]1C(Nc2ccccc2)C[C@@H]2CCN3C(=O)CC[C@H]1[C@H]23 (stereo partly drawn)	1	2	0	-15
Cc1noc(C)c1NC(=O)Nc1ccc2c(c1)CC(=O)N([C@H](C)CO)C[C@H](C)[C@@H](CN(C)C(=O)Nc1ccccc1)O2	0	21	0	7
Cc1ccc(C(=O)NC(=S)Nc2cccc(-c3nc4ccccc4s3)c2)cc1	.	1	0	-6
Nc1ccn([C@@H]2O[C@H](C(=O)NCCc3ccc(F)cc3)[C@@H](O)[C@H]2O)c(=O)n1	0	1	0	87*
N#C[C@H]1[C@H](c2ccc(-c3cccc(F)c3)cc2)[C@@H](CO)N1c1nc(-c2ccccc2)cs1	0	-18	0	38*
C[C@@H]1CN([C@@H](C)CO)S(=O)(=O)c2ccc(C#CC(C)(C)O)cc2O[C@@H]1CN(C)C(=O)C1CCCCC1	1	11	0	21*
CCOc1ccc(/C=N/Nc2ccccn2)cc1	31*	-3	0	5
CCC(=O)N1CCC2(CC1)CN(S(=O)(=O)c1ccccc1)[C@@H](CO)c1[nH]c3cc(OC)ccc3c12	0	-4	0	28*
CC(=O)N(C)C[C@H]1Oc2cc(C#Cc3ccccn3)ccc2S(=O)(=O)N([C@@H](C)CO)C[C@@H]1C	0	-17	0	-5
Cc1noc(C)c1NC(=O)N(C)C[C@@H]1Oc2ncc(C#CCN(C)C)cc2C(=O)N([C@@H](C)CO)C[C@@H]1C	0	10	0	25*
COc1ccccc1C(=O)NCC(=O)N/N=C/c1cn[nH]c1-c1ccccc1	0	3	0	4
CC12CCC(=O)N1C(C(=O)Nc1cc(Cl)ccc1N1CCOCC1)CS2 (stereo not drawn)	135*	-1	0	-8
COc1ccc2c3c(n(C)c2c1)[C@@H](CO)N(C(=O)NC1CCCCC1)CC31CN(C)C1	0	-10	0	32*
Cc1ccc(S(=O)(=O)N[C@@H]2CC[C@H](CCn3cc(-c4cccc(F)c4)nn3)O[C@H]2CO)cc1	0	-7	0	-3

High-throughput results: PubChem BioAssay, Broad Institute
